Measured values published in ChEMBL document CHEMBL4145656, “Additional Insights into Hypericum perforatum Content: Isolation, Total Synthesis, and Absolute Configuration of Hyperbiphenyls A and B from Immunomodulatory Root Extracts” (J Nat Prod, 2018).
Activity calls are given as the source filed them. No cut-off for these calls is given here.

Legend:
HUVEC [1] = test: Immunomodulatory activity in HUVEC assessed as inhibition of IFNgamma-induced MICA expression at 10 uM pretreated for 1 hr followed by IFNgamma stimulation and measured after 48 hrs by immunostaining based flow cytometry relative to control; format: functional
HUVEC [2] = test: Immunomodulatory activity in HUVEC assessed as inhibition of IFNgamma-induced HLA-E expression at 10 uM pretreated for 1 hr followed by IFNgamma stimulation and measured after 48 hrs by immunostaining based flow cytometry relative to control; format: functional
In short: (§1)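 Endothelial cells were stimulated with IFNγ to upregulate MHC class II and HLA-E in the presence of test agent at 10 μM. Surface expression was measured by flow cytometry.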

HUVEC [3] = test: Immunomodulatory activity in HUVEC assessed as inhibition of IFNgamma-induced MHC-1 expression at 10 uM pretreated for 1 hr followed by IFNgamma stimulation and measured after 48 hrs by immunostaining based flow cytometry relative to control; format: functional
In short: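 Cultured vascular endothelial cells were stimulated with IFNγ to upregulate MHC molecules (MHC class I, class II, HLA-E) in the presence of the test compound at 10 μM. Surface expression of MHC was then quantified by flow cytometry.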

HUVEC [4] = test: Immunomodulatory activity in HUVEC assessed as inhibition of IFNgamma-induced HLA-DR expression at 10 uM pretreated for 1 hr followed by IFNgamma stimulation and measured after 48 hrs by immunostaining based flow cytometry relative to control; format: functional; in short: as §1
HUVEC [5] = test: Effect on HLA-DR expression in HUVEC at 10 uM measured after 1 hr by immunostaining based flow cytometry; format: ADME, cell-based; conditions: human
HUVEC [6] = test: Effect on MHC-1 expression in HUVEC at 10 uM measured after 1 hr by immunostaining based flow cytometry; format: ADME, cell-based; conditions: human
HUVEC [7] = test: Effect on HLA-E expression in HUVEC at 10 uM measured after 1 hr by immunostaining based flow cytometry; format: ADME, cell-based; conditions: human
HUVEC [8] = test: Immunomodulatory activity in HUVEC assessed as inhibition of TNFalpha-induced VCAM1 expression at 5 to 50 uM measured by ELISA relative to control; format: functional, Homo sapiens
In short: (§2)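 Cell-based ELISA on cultured vascular endothelial cells quantifying surface molecules. Cells were stimulated with TNF to induce VCAM-1 and MICA, or with IFNγ to induce MHC class I. Test agents were present at 5, 25 and 50 μM.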

HUVEC [9] = test: Immunomodulatory activity in HUVEC assessed as inhibition of TNFalpha-induced MICA expression at 5 to 50 uM measured by ELISA relative to control; format: functional, Homo sapiens; in short: as §2
HUVEC [10] = test: Immunomodulatory activity in HUVEC assessed as inhibition of IFNgamma-induced MHC1 expression at 5 to 50 uM measured by ELISA relative to control; format: functional, Homo sapiens; in short: as §2
HUVEC [11] = test: Reduction in basal MICA expression in HUVEC at 10 uM measured after 1 hr by immunostaining based flow cytometry; format: ADME, cell-based; set-up: scale not given: the % may be the effect or the level left; conditions: human

COc1cc2oc3cc(O)cc(O)c3c(=O)c2c2c1OC(C)(C)C=C2
Activity (HUVEC [1]; Homo sapiens): inactive | Activity (HUVEC [2]; Homo sapiens): inactive | Activity (HUVEC [3]; Homo sapiens): inactive | Activity (HUVEC [4]; Homo sapiens): inactive

O.O=P(O)(O)C(O)(Cn1ccnc1)P(=O)(O)O [ZOLEDRONIC ACID]
Activity (HUVEC [3]): 67%

COc1cc(C2Oc3c(OC)cc4c(=O)c5ccccc5oc4c3OC2CO)ccc1O (configuration not stated)
Activity (HUVEC [1]; Homo sapiens): inactive | Activity (HUVEC [2]; Homo sapiens): inactive | Activity (HUVEC [3]; Homo sapiens): inactive | Activity (HUVEC [4]; Homo sapiens): inactive

COc1c(O)ccc2c(=O)c3c(O)cc4c(c3oc12)C(C)(C)C(C)O4 (configuration not stated)
Activity (HUVEC [1]): 24% | Activity (HUVEC [2]): 40% | Activity (HUVEC [5]): Non-Toxic | Activity (HUVEC [6]): Non-Toxic | Activity (HUVEC [7]): Non-Toxic | inhibition (INH) (HUVEC [8]): >50% | Activity (HUVEC [4]): 25% | inhibition (INH) (HUVEC [9]): <10% | inhibition (INH) (HUVEC [10]): 10 - 25% | Activity (HUVEC [11]): 25%

COc1cc(-c2ccccc2)cc2c1C[C@H](O)C(C)(C)O2
Activity (HUVEC [1]; Homo sapiens): inactive | Activity (HUVEC [2]; Homo sapiens): inactive | Activity (HUVEC [3]; Homo sapiens): inactive | Activity (HUVEC [4]; Homo sapiens): inactive

COc1cc(-c2ccccc2)cc2c1C[C@@H](C(C)(C)O)O2
Activity (HUVEC [1]; Homo sapiens): inactive | Activity (HUVEC [2]; Homo sapiens): inactive | Activity (HUVEC [3]; Homo sapiens): inactive | Activity (HUVEC [4]; Homo sapiens): inactive
